Data published in ChEMBL document CHEMBL1255258, “Aminoglycosides affect intracellular Salmonella enterica serovars typhimurium and virchow” (Antimicrob Agents Chemother, 2008).
Converted amounts (≈) assume the structure as drawn. The source made the active and inactive calls. The calls are words filed in the database; no cut-off is given here.

Experiments:
Salmonella typhimurium [1] = assay: Antibacterial activity against Salmonella enterica serovars Typhimurium ATCC 14028 at pH 5.7 by bioluminescence assay; assay type: functional, organism-based, Salmonella enterica subsp. enterica serovar Typhimurium
In short: (§1)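 Overnight cultures carrying the pChν1 lux plasmid were diluted 1:100 in LB broth with 30 μg ml−1 chloramphenicol, adjusted to pH 7 or 5.7. Final titer was ~10^6 CFU ml−1, with antibiotic at 0 to 500 μg ml−1. After 1 h at 30°C, homoserine-lactone (100 ng ml−1) was added to induce light. EC50 was the concentration halving light emission at 60 min; mean of three experiments.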

[2] = Antibacterial activity against Salmonella enterica serovars virchow isolate 101591 at pH 5.7 by bioluminescence assay; assay type: functional, Salmonella enterica subsp. enterica serovar Virchow; in short: as §1
[3] = Antibacterial activity against Salmonella enterica serovars virchow isolate 101591 at pH 7.0 by bioluminescence assay; assay type: functional, Salmonella enterica subsp. enterica serovar Virchow; in short: as §1
Salmonella typhimurium [4] = assay: Antibacterial activity against Salmonella enterica serovars Typhimurium ATCC 14028 at pH 7.0 by bioluminescence assay; assay type: functional, organism-based, Salmonella enterica subsp. enterica serovar Typhimurium; in short: as §1
Salmonella typhimurium [5] = assay: Antibacterial activity against Salmonella enterica serovars Typhimurium ATCC 14028 infected in mouse J774A.1 macrophage assessed as log reduction in viable counts at 150 ug/ml after 1hr; assay type: functional, organism-based; conditions: Salmonella enterica subsp. enterica serovar Typhimurium
In short: (§2)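 J774 macrophages were seeded overnight at 37°C in 5% CO2, then switched to antibiotic-free RPMI. They were infected at 100:1 with Salmonella grown in RPMI to OD600 about 1. Extracellular bacteria were removed with 5 μg ml−1 polymyxin B for 10 min. Aminoglycoside was given for 1 h. Cells were lysed in 1% Triton X-100 buffer, and 1:10 serial dilutions were plated on LB agar.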

[6] = system: Salmonella enterica subsp. enterica serovar Virchow; assay: Antibacterial activity against Salmonella enterica serovars virchow isolate 101591 infected in mouse J774A.1 macrophage assessed as log reduction in viable counts at 150 ug/ml after 1hr; assay type: functional; in short: as §2
Salmonella typhimurium [7] = assay: Antibacterial activity against Salmonella enterica serovars Typhimurium ATCC 14028 assessed as log reduction in viable counts at 150 ug/ml after 1hr; assay type: functional, organism-based; conditions: Salmonella enterica subsp. enterica serovar Typhimurium
Salmonella typhimurium [8] = assay: Antibacterial activity against Salmonella enterica serovars Typhimurium ATCC 14028 at pH 7.0 by broth dilution method; assay type: functional, Salmonella enterica subsp. enterica serovar Typhimurium
In short: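 Broth dilution MIC in LB broth buffered with phosphate to pH 7. Overnight culture was diluted 1:100 to about 10^6 CFU ml−1 final, with antibiotic at 0 to 500 μg ml−1. A600 was read after 24 h at 37°C with shaking.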

[9] = (§3) Antibacterial activity against Salmonella enterica serovars virchow isolate 101591 at pH 7.0 by broth dilution method; assay type: functional, Salmonella enterica subsp. enterica serovar Virchow
In short: (§4)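 Broth dilution MIC. Overnight cultures were diluted 1:100 in LB broth buffered with phosphate to pH 7 or 5.7, giving a final inoculum of ~10^6 CFU ml−1. Antibiotic range was 0 to 500 μg ml−1. Absorbance at 600 nm was read after 24 h at 37°C with shaking; mean of three experiments.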

[10] = system: Salmonella enterica subsp. enterica serovar Virchow; assay: Antibacterial activity against Salmonella enterica serovars virchow isolate 101591 infected in mouse J774A.1 cells at 50 ug/ml after 1hr; assay type: functional, cell-based; in short: as §2
Salmonella typhimurium [11] = assay: Antibacterial activity against Salmonella enterica serovars Typhimurium ATCC 14028 infected in mouse J774A.1 cells at 50 ug/ml after 1hr; assay type: functional, organism-based; conditions: Salmonella enterica subsp. enterica serovar Typhimurium; in short: as §2
Salmonella typhimurium [12] = assay: Antibacterial activity against Salmonella enterica serovars Typhimurium ATCC 14028 at pH 5.7 by broth dilution method; assay type: functional, Salmonella enterica subsp. enterica serovar Typhimurium; in short: as §4
[13] = (§5) Antibacterial activity against Salmonella enterica serovars virchow isolate 101591 at pH 5.7 by broth dilution method; assay type: functional, Salmonella enterica subsp. enterica serovar Virchow; in short: as §4
[14] = system: Salmonella enterica subsp. enterica serovar Virchow; assay: Antibacterial activity against Salmonella enterica serovars virchow isolate 101591 assessed as log reduction in viable counts at 150 ug/ml after 1hr; assay type: functional
[15] = system: Salmonella enterica subsp. enterica serovar Virchow; assay: Reduction in light emission by Salmonella enterica serovars virchow isolate 101591 infected in mouse J774A.1 cells after 5 mins; assay type: functional, cell-based
In short: (§6)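 Salmonella carrying pChν1 infected J774 macrophages (100:1, polymyxin B wash). Cells were held in antibiotic-free RPMI for 10 min at 37°C. Homoserine lactone 500 ng ml−1 was added, and 20 min later aminoglycoside at 15, 50, 100 or 150 μg ml−1. Luminescence was read every 5 min to 40 or 60 min, as % of untreated wells. Triplicate wells, at least three experiments.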

Salmonella typhimurium [16] = assay: Reduction in light emission by Salmonella enterica serovars Typhimurium ATCC 14028 infected in mouse J774A.1 cells at 15 ug/ml after 40 mins; assay type: functional, organism-based; set-up: scale not given: the % may be the effect or the level left; conditions: Salmonella enterica subsp. enterica serovar Typhimurium; in short: as §6
Salmonella typhimurium [17] = assay: Reduction in light emission by Salmonella enterica serovars Typhimurium ATCC 14028 after 5 mins; assay type: functional, organism-based; conditions: Salmonella enterica subsp. enterica serovar Typhimurium
[18] = system: Salmonella enterica subsp. enterica serovar Virchow; assay: Reduction in light emission by Salmonella enterica serovars virchow isolate 101591 at >= 50 ug/ml after 40 mins; assay type: functional
Salmonella [19] = assay: Antibacterial activity against Salmonella infected in mouse RAW 264.7 cells expressing Nramp1 assessed as log reduction in viable count at 100 ug/ml; assay type: functional, organism-based
Salmonella typhimurium [20] = assay: Reduction in light emission by Salmonella enterica serovars Typhimurium ATCC 14028 at <= 30 ug/ml; assay type: functional, organism-based; conditions: Salmonella enterica subsp. enterica serovar Typhimurium
[21] = system: Salmonella enterica subsp. enterica serovar Virchow; assay: as §3; assay type: functional; in short: as §4
Salmonella typhimurium [22] = assay: Reduction in light emission by Salmonella enterica serovars Typhimurium ATCC 14028 infected in mouse J774A.1 cells at 50 ug/ml after 40 mins; assay type: functional, organism-based; conditions: Salmonella enterica subsp. enterica serovar Typhimurium; in short: as §6
Salmonella typhimurium [23] = assay: Reduction in light emission by Salmonella enterica serovars Typhimurium ATCC 14028 infected in mouse J774A.1 cells at 50 ug/ml within 5 mins; assay type: functional, organism-based; conditions: Salmonella enterica subsp. enterica serovar Typhimurium; in short: as §6
Salmonella typhimurium [24] = assay: Reduction in light emission by Salmonella enterica serovars Typhimurium ATCC 14028 infected in mouse J774A.1 cells at 15 ug/ml after 30 mins; assay type: functional, organism-based; conditions: Salmonella enterica subsp. enterica serovar Typhimurium; in short: as §6
Salmonella typhimurium [25] = assay: Reduction in light emission by Salmonella enterica serovars Typhimurium ATCC 14028 infected in mouse Nramp deficient RAW 264.7 cells at 100 ug/ml; assay type: functional, organism-based; set-up: scale not given: the % may be the effect or the level left; conditions: Salmonella enterica subsp. enterica serovar Typhimurium
In short: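 RAW 264.7 macrophages, Nramp1+ (R37) or Nramp1-null (R21), were infected with serovar Typhimurium carrying pChν1. Homoserine lactone was 500 ng ml−1. Gentamicin 100 μg ml−1 was added 0.5 to 3 h after infection. Luminescence was read every 5 min, as a ratio to untreated control in the same cell line. Triplicate, at least three trials.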

[26] = system: Salmonella enterica subsp. enterica serovar Virchow; assay: Reduction in light emission by Salmonella enterica serovars virchow isolate 101591 at < 50 ug/ml; assay type: functional
Salmonella typhimurium [27] = assay: Reduction in light emission by Salmonella enterica serovars Typhimurium ATCC 14028 at > 30 ug/ml after 40 mins; assay type: functional, organism-based; conditions: Salmonella enterica subsp. enterica serovar Typhimurium
Salmonella [28] = assay: Antibacterial activity against Salmonella infected in mouse Nramp1 deficient RAW 264.7 cells assessed as log reduction in viable count at 100 ug/ml; assay type: functional, organism-based
[29] = system: Salmonella enterica subsp. enterica serovar Virchow; assay: as §5; assay type: functional; in short: as §4
Salmonella typhimurium [30] = assay: Reduction in light emission by Salmonella enterica serovars Typhimurium ATCC 14028 infected in mouse J774A.1 cells at 50 ug/ml after 30 mins; assay type: functional, organism-based; conditions: Salmonella enterica subsp. enterica serovar Typhimurium; in short: as §6
[31] = system: Salmonella enterica subsp. enterica serovar Virchow; assay: Reduction in light emission by Salmonella enterica serovars virchow isolate 101591 after 5mins; assay type: functional
[32] = Salmonella enterica, ATCC 14028, read-out: EC50
[33] = Salmonella enterica subsp. enterica serovar Typhimurium

Compound	EC50 [2]	EC50 [3]	Activity (Salmonella typhimurium [5])	Activity [6]	Activity (Salmonella typhimurium [7])	MIC (Salmonella typhimurium [8])	MIC [9]	Activity [10]	Activity (Salmonella typhimurium [11])	EC50 (Salmonella typhimurium [1]; [32])	EC50 (Salmonella typhimurium [4]; [32])	MIC (Salmonella typhimurium [12])	MIC [13]	Activity [14]	Activity [15]	other results
GENTAMICIN [listing 1 of 2 here]	85 µg/mL	2 µg/mL														EC50 (Salmonella typhimurium [1]): 34 µg/mL; EC50 (Salmonella typhimurium [4]): 1 µg/mL
NC[C@H]1O[C@H](O[C@H]2[C@H](O)[C@@H](O[C@H]3O[C@H](CO)[C@@H](O)[C@H](N)[C@H]3O)[C@H](N)C[C@@H]2N)[C@H](O)[C@@H](O)[C@@H]1O [KANAMYCIN]	130 µg/mL (≈ 268 µM)	6.5 µg/mL (≈ 13.4 µM)	Active	Active	Active	8 µg/mL (≈ 16.5 µM)	16 µg/mL (≈ 33 µM)	Active	inactive	29 µg/mL (≈ 59.9 µM)	3.5 µg/mL (≈ 7.22 µM)	250 µg/mL (≈ 516 µM)	250 µg/mL (≈ 516 µM)	Active	Active	
GENTAMICIN [listing 2 of 2 here]			Active	Active	Active			Active	inactive					Active		Activity (Salmonella typhimurium [16]): 20%; Activity (Salmonella typhimurium [17]): Active; MIC (Salmonella typhimurium [8]; [33]): 4 µg/mL; Activity [18]: Active; FC (Salmonella [19]): 0.4; Activity (Salmonella typhimurium [20]): inactive; MIC [21]: 8 µg/mL; Activity (Salmonella typhimurium [22]): Active; Activity (Salmonella typhimurium [23]): Active; Activity (Salmonella typhimurium [24]): Active; Activity (Salmonella typhimurium [25]): 80%; Activity [26]: inactive; Activity (Salmonella typhimurium [27]): Active; FC (Salmonella [28]): 1.6; MIC (Salmonella typhimurium [12]; [33]): 125 µg/mL; MIC [29]: 125 µg/mL; Activity (Salmonella typhimurium [30]): Active; Activity [31]: Active
NC[C@H]1O[C@H](O[C@H]2[C@H](O)[C@@H](O[C@H]3O[C@H](CO)[C@@H](O)[C@H](N)[C@H]3O)[C@H](N)C[C@@H]2N)[C@H](N)C[C@@H]1O [TOBRAMYCIN]	75 µg/mL (≈ 160 µM)	2.5 µg/mL (≈ 5.35 µM)	Active	Active	Active	4 µg/mL (≈ 8.56 µM)	8 µg/mL (≈ 17.1 µM)	Active	inactive	19 µg/mL (≈ 40.6 µM)	1 µg/mL (≈ 2.14 µM)	125 µg/mL (≈ 267 µM)	250 µg/mL (≈ 535 µM)	Active	Active	
